Data published in publication PMC11463018 (Journal of Enzyme Inhibition and Medicinal Chemistry, 2024).

Legend:
JAK1 = JAK1 (Homo sapiens, UniProt P23458); assay: Kinase inhibition assay; format: biochemical
HDAC6 = target: T1, HDAC6 (Homo sapiens, UniProt Q9UBN7); assay: In vitro HDAC enzyme assay; format: biochemical
T1 sequence (Q9UBN7 1-1215): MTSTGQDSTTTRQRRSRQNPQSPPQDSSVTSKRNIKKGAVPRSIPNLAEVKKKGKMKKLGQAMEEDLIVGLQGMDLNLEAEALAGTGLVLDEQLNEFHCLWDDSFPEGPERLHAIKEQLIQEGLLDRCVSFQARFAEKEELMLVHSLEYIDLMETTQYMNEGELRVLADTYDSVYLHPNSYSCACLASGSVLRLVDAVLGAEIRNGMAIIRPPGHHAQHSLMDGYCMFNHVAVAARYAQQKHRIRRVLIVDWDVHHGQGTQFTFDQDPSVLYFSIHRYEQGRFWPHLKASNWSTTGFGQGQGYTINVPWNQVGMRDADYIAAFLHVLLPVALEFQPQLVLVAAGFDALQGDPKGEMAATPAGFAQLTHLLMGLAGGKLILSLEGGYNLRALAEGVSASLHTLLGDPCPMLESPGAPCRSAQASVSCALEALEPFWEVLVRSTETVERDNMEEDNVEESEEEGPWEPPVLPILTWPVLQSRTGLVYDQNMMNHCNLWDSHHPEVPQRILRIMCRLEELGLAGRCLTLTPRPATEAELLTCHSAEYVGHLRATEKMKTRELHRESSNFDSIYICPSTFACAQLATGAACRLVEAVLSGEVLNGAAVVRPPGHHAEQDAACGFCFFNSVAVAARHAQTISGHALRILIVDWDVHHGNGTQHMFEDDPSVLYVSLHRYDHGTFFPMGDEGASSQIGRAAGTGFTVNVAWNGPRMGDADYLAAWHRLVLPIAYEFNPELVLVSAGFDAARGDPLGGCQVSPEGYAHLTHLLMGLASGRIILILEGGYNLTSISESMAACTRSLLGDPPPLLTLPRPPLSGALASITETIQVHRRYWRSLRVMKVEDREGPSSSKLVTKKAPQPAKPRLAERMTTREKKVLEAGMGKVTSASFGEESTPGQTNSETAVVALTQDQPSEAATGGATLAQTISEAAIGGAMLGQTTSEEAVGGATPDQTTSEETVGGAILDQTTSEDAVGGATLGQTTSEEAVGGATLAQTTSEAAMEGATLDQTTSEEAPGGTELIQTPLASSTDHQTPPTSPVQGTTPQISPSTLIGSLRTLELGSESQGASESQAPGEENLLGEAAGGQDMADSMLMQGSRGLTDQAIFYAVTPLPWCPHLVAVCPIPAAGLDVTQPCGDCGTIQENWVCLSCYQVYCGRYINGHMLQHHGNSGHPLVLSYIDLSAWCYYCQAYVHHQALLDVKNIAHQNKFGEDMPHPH

MDA-MB-231 = assay: cells; format: cell-based; details: Homo sapiens, MDA-MB-231, read-out: Antiproliferative effect IC50, MDA-MB-231
RPMI-8226 = assay: cells; format: cell-based; details: Homo sapiens, RPMI-8226, read-out: Antiproliferative effect IC50, RPMI-8226
[1] = Microsomal stability assay; format: in vitro ADME; details: human, human liver microsomes, pH 7.4
Method in brief: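 Human liver microsomes at 0.8 mg/mL, with magnesium chloride and potassium phosphate buffer (pH 7.4), incubated with test compound at 0.5 μM. Mix prewarmed 5 min at 37 °C, then started with NADPH. Stopped at 0, 5, 10, 15, 30, 60 or 90 min with ice-cold ethyl acetate, spun 4000 rpm for 10 min at 4 °C. Supernatant analysed by LC-MS/MS and half-life determined.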

Chain of JAK1 (P23458 whole entry): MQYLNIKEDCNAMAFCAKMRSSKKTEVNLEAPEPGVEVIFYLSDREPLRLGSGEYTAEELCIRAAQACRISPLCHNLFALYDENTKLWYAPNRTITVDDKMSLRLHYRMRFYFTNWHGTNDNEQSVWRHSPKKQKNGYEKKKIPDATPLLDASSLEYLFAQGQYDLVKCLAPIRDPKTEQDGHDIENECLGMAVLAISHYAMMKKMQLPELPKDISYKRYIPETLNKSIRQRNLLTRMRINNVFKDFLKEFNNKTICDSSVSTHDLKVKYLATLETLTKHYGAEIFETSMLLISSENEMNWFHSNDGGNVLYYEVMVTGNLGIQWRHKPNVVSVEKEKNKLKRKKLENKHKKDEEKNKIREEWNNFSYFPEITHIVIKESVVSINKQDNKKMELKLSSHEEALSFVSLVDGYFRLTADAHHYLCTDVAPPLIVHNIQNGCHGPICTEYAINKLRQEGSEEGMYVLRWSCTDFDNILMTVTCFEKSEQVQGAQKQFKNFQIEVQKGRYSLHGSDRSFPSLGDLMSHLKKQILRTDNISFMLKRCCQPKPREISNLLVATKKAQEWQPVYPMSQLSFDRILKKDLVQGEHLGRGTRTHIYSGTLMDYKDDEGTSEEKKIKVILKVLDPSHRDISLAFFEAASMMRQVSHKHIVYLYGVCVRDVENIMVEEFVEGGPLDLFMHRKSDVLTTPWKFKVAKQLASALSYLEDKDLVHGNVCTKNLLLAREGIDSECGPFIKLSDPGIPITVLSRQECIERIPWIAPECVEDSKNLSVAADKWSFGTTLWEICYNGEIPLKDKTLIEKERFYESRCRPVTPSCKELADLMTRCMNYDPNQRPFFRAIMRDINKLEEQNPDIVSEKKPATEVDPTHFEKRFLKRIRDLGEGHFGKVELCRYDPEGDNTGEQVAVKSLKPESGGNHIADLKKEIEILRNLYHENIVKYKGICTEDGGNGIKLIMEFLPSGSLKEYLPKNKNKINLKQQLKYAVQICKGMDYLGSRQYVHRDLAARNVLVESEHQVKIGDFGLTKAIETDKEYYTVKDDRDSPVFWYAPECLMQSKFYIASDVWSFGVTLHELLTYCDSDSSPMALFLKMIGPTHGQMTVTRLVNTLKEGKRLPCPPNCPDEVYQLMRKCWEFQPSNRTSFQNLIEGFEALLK

Row | SMILES | IC50 (JAK1) | IC50 (HDAC6) | IC50 (MDA-MB-231) | IC50 (RPMI-8226) | half-life at 0.5 μM [1]
1 | Cc1ccc(-c2cccc3nc(NCc4ccc(C(=O)NO)cc4)nn23)cc1 [Compound 16e, N-hydroxy-4-(((5-(p-tolyl)-[1,2, 4]triazolo[1,5-a]pyridin-2-yl)amino)methyl)benzamide] | 0.304 ± 0.016 µM | 0.011 ± 0.0007 µM |  |  | 
2 | O=C(NO)c1ccc(CNc2nc3cccc(-c4cc(C(F)(F)F)cc(C(F)(F)F)c4)n3n2)cc1 [Compound 16m, 4-(((5–(3,5-bis(trifluoromethyl)phenyl)-[1,2, 4]triazolo[1,5-a]pyridin-2-yl)amino)methyl)-N-hydroxybenzamide] | 0.685 ± 0.05 µM | 0.0205 ± 0.00078 µM |  |  | 
3 | O=C(NO)c1ccc(CNc2nc3cccc(-c4ccc(C(F)(F)F)cc4)n3n2)cc1 [Compound 16l, N-hydroxy-4-(((5–(4-(trifluoromethyl)phenyl)-[1,2, 4]triazolo[1,5-a]pyridin-2-yl)amino)methyl)benzamide] | 0.46 ± 0.008 µM | 0.0114 ± 0.00088 µM |  |  | 
4 | COc1ccccc1-c1cccc2nc(NCc3ccc(C(=O)NO)cc3)nn12 [Compound 16d, N-hydroxy-4-(((5–(2-methoxyphenyl)-[1,2, 4]triazolo[1,5-a]pyridin-2-yl)amino)methyl)benzamide] | 0.75 ± 0.03 µM | 0.0102 ± 0.0008 µM |  |  | 
5 | O=C(NO)c1ccc(CNc2nc3cccc(-c4cccc(Cl)c4)n3n2)cc1 [Compound 16h, 4-(((5–(3-chlorophenyl)-[1,2, 4]triazolo[1,5-a]pyridin-2-yl)amino)methyl)-N-hydroxybenzamide] | 0.365 ± 0.025 µM | 0.00965 ± 0.00023 µM |  |  | 
6 | Cc1cccc(-c2cccc3nc(NCc4ccc(C(=O)NO)cc4)nn23)c1 [Compound 16f, N-hydroxy-4-(((5-(m-tolyl)-[1,2, 4]triazolo[1,5-a]pyridin-2-yl)amino)methyl)benzamide] | 0.315 ± 0.015 µM | 0.0137 ± 0.00088 µM |  |  | 
7 | O=C(Nc1nc2cccc(-c3ccc(CN4CCS(=O)(=O)CC4)cc3)n2n1)C1CC1 [Filgotinib, reference compound] |  |  | 27.2 ± 1.5 µM | 17.5 ± 1 µM | 
8 | O=C(NO)c1ccc(CNc2nc3cccc(-c4ccc(Cl)c(Cl)c4)n3n2)cc1 [Compound 16k, 4-(((5–(3,4-dichlorophenyl)-[1,2, 4]triazolo[1,5-a]pyridin-2-yl)amino)methyl)-N-hydroxybenzamide] | 0.39 ± 0.024 µM | 0.00615 ± 0.00012 µM |  |  | 
9 | Cc1ccccc1-c1cccc2nc(NCc3ccc(C(=O)NO)cc3)nn12 [Compound 16g, N-hydroxy-4-(((5-(o-tolyl)-[1,2, 4]triazolo[1,5-a]pyridin-2-yl)amino)methyl)benzamide] | 0.55 ± 0.032 µM | 0.016 ± 0.0011 µM |  |  | 
10 | O=C(NO)c1ccc(CNc2nc3cccc(-c4ccccc4Cl)n3n2)cc1 [Compound 16i, 4-(((5–(2-chlorophenyl)-[1,2, 4]triazolo[1,5-a]pyridin-2-yl)amino)methyl)-N-hydroxybenzamide] | 0.4 ± 0.028 µM | 0.0122 ± 0.0003 µM |  |  | 
11 | O=C(NO)c1ccc(CNc2nc3cccc(-c4ccc(F)cc4)n3n2)cc1 [Compound 16j, 4-(((5–(4-fluorophenyl)-[1,2, 4]triazolo[1,5-a]pyridin-2-yl)amino)methyl)-N-hydroxybenzamide] | 0.295 ± 0.016 µM | 0.0089 ± 0.00016 µM | 0.88 ± 0.06 µM | 0.28 ± 0.06 µM | 
12 | COc1cccc(-c2cccc3nc(NCc4ccc(C(=O)NO)cc4)nn23)c1 [Compound 16c, N-hydroxy-4-(((5–(3-methoxyphenyl)-[1,2, 4]triazolo[1,5-a]pyridin-2-yl)amino)methyl)benzamide] | 0.19 ± 0.01 µM | 0.0084 ± 0.00039 µM | 0.95 ± 0.02 µM | 0.31 ± 0.02 µM | 
13 | COc1ccc(-c2cccc3nc(NCc4ccc(C(=O)NO)cc4)nn23)cc1 [Compound 16b, N-hydroxy-4-(((5–(4-methoxyphenyl)-[1,2, 4]triazolo[1,5-a]pyridin-2-yl)amino)methyl)benzamide] | 0.146 ± 0.0085 µM | 0.00875 ± 0.00046 µM | 0.84 ± 0.04 µM | 0.29 ± 0.01 µM | 
14 | O=C(CCCCCCC(=O)Nc1ccccc1)NO [SAHA, vorinostat, reference compound] |  |  |  |  | 6.8 h
15 | O=C(NO)c1ccc(CNc2nc3cccc(-c4ccccc4)n3n2)cc1 [Compound 16a, N-hydroxy-4-(((5-phenyl-[1,2, 4]triazolo[1,5-a]pyridin-2-yl)amino)methyl)benzamide] | 0.32 ± 0.018 µM | 0.0095 ± 0.00072 µM | 0.9 ± 0.03 µM | 0.46 ± 0.03 µM | 
